# Measurements gathered from unrelated publications.
# Compare with care: the assays were run in different laboratories. pIC50: −log10 of the molar value.
# HTR1A: 5-hydroxytryptamine receptor 1A (HTR1A, Homo sapiens, UniProt P08908)
# MAPK14: Mitogen-activated protein kinase 14 (MAPK14, Homo sapiens, UniProt Q16539)
# PDE3A: cGMP-inhibited 3',5'-cyclic phosphodiesterase 3A (PDE3A, Homo sapiens, UniProt Q14432)
# ADRA2C: Alpha-2C adrenergic receptor (ADRA2C, Homo sapiens, UniProt P18825)
# Ephx2: Bifunctional epoxide hydrolase 2 (Ephx2, Rattus norvegicus, UniProt P80299)
# LRRK2 G2019S: Leucine-rich repeat serine/threonine-protein kinase 2 (LRRK2, Homo sapiens, UniProt Q5S007, G2019S)
SMILES,target,assay,pIC50
CC1Cc2ccccc2N1C(=O)NCCCCN(C)[C@@H]1Cc2cccc3[nH]c(=O)n(c23)C1 (mixture of isomers),HTR1A,"ligand displacement, radioligand",7.59
COc1ccc2c(Oc3ccc4c(C(=O)Nc5ccccc5N)cccc4c3)ccnc2c1,MAPK14,"enzyme activity, inhibitor",< 6.30
CSc1ccc(/C=C2/C(C)=C(CC(=O)O)c3cc(F)ccc32)cc1,PDE3A,"enzyme activity, inhibitor",< 4.00
Cc1nn2c(-c3c(C)nn(C)c3-c3ccc(C(F)(F)F)cc3)nc(CO)c2c(=O)[nH]1,PDE3A,"enzyme activity, inhibitor",4.93
Cc1nccc2c1c(=O)n(C)c1cc(OC[C@@H](N)CC(C)C)c(C#N)cc21,ADRA2C,cell-free assay,< 4.52
COc1ccc(C2=NN(C3CCCCCC3)C(=O)[C@@H]3CC=CC[C@H]23)cc1-c1ccc(C(N)=O)cc1 (relative stereo),PDE3A,"enzyme activity, inhibitor",5.10
CC(C)(C)n1nc(-c2cnc3cc(OC4CC4)ccc3c2)c(C(N)=O)c1N,MAPK14,cell-free assay,< 5.00
Cc1cc(C)nc(NC(=S)N2CCN(c3ccncc3)CC2)c1,MAPK14,"enzyme activity, inhibitor, ADP detection",7.00
CNc1nc(C)nc(N[C@H]2CCC[C@@H](C(=O)NCc3ccc(C#N)cc3C(F)(F)F)C2)n1,Ephx2,"enzyme activity, inhibitor",8.54
CC/C(=N\NC(=O)C(C)Nc1ccccc1)c1ccc(O)c(C)c1O (centres unmarked),"cAMP-dependent protein kinase catalytic subunit beta (PRKACB, Homo sapiens, UniProt P22694)","enzyme activity, inhibitor",7.60
CN1CCN(c2ccc(Nc3ncc4cc(C#N)c(=O)n(C5CCCC5)c4n3)cc2)CC1,"Mitogen-activated protein kinase kinase kinase kinase 4 (MAP4K4, Homo sapiens, UniProt O95819)","enzyme activity, inhibitor",6.61
CC(C)(C)n1nc(-c2ccc3nc(OC4CC4)ccc3c2)c(C(N)=O)c1N,"Death-associated protein kinase 3 (DAPK3, Homo sapiens, UniProt O43293)",cell-free assay,< 5.00
CCOCc1nc(O)c(-c2nnc(Cc3ccc(Cl)cn3)o2)c(O)c1-c1c(OC)cccc1OC,ADRA2C,"ligand displacement, radioligand",< 4.52
CCC(C)(O)C(=O)N1CCC(NC(=O)Nc2ccc(OC(F)(F)F)c(F)c2)CC1 (centres unmarked),Ephx2,"enzyme activity, inhibitor",7.97
Cc1cnc(-c2ccc(-c3ccc(NC(=O)Nc4c(F)cc(F)cc4F)cc3F)c3c2C(=O)NC3)[nH]1,"Serine/threonine-protein kinase PLK4 (PLK4, Homo sapiens, UniProt O00444)","enzyme activity, inhibitor",8.32
CCN1CCN(c2c(Cl)cccc2NC(=O)c2ccc(Br)o2)CC1,MAPK14,"enzyme activity, inhibitor",< 4.70
O=c1ccc2cc(O)c(O)cc2o1,LRRK2 G2019S,"enzyme activity, inhibitor, radiometric",6.45
CN(C)CCC=C1c2ccccc2CCc2ccccc21,"Estrogen receptor (ESR1, Homo sapiens, UniProt P03372)","reporter gene, antagonist",4.60
CN(CCCCNC(=O)c1cc2ccccc2[nH]1)[C@@H]1Cc2cccc3[nH]c(=O)n(c23)C1,HTR1A,"ligand displacement, radioligand",6.86
N#C/C(=C\c1ccc(O)c(O)c1)C(=O)OC/C=C/c1ccccc1,LRRK2 G2019S,"enzyme activity, inhibitor, radiometric",6.64
